Blank lines part the entries; values can stand above or below the molecule they belong to. Calls of active or inactive are those of the source. The rule behind the calls is not given here.
Columns and labels:
[1] = system: HepG2; assay: Reduction in lipid accumulation in human HepG2 cells at 1 microM by Oil Red O staining; type: functional, cell-based
[2] = biological target: T1, Oxysterols receptor LXR-beta (Homo sapiens, UniProt P55055); assay: Binding affinity to LXRbeta (unknown origin)
T1 sequence (P55055 whole entry): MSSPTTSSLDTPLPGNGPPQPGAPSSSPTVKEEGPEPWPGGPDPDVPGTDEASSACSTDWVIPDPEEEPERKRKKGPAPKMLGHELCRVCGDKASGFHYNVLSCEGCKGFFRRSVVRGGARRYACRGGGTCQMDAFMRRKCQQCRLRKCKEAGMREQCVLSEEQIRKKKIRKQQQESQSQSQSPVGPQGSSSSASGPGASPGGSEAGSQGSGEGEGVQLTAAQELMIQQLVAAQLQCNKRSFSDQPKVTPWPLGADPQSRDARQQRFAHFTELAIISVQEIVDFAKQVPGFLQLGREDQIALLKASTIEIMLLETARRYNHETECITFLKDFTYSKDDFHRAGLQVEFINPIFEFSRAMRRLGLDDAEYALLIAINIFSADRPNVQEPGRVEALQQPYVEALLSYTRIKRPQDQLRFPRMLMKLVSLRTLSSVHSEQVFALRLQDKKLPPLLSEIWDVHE

[3] = biological target: T2, Oxysterols receptor LXR-beta (Homo sapiens) (UniProt P55055); assay: Induction of recruitment of D22 peptide to LXRbeta (unknown origin) by TR-FRET LXR-alpha co-activator assay
T2 sequence (whole entry): T1 sequence (P55055 whole entry)

[4] = biological target: T3, Oxysterols receptor LXR-alpha (Homo sapiens) (UniProt Q13133); assay: Induction of recruitment of Trap220 peptide to LXRalpha (unknown origin) by TR-FRET LXR-alpha co-activator assay
T3 sequence (whole entry): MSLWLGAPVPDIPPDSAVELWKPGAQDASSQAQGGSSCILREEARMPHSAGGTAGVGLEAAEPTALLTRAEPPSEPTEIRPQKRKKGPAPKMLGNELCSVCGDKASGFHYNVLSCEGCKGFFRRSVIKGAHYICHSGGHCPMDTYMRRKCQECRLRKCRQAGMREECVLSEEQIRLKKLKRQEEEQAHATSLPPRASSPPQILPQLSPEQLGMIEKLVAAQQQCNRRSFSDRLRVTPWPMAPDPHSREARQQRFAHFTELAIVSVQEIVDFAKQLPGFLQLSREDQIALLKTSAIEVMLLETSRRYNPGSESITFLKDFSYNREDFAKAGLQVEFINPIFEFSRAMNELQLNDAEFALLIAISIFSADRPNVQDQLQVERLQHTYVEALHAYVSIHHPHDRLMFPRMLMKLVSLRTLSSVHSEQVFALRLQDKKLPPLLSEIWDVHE
Summary of the method: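 Cell-free LanthaScreen TR-FRET LXR-α co-activator recruitment assay, run per kit instructions, with T0901317 as reference agonist.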

[5] = biological target: T4, Oxysterols receptor LXR-alpha (Homo sapiens, UniProt Q13133); assay: Binding affinity to LXRalpha (unknown origin)
T4 sequence (Q13133 whole entry): T3 sequence (whole entry)

[6] = system: HepG2; assay: Downregulation of LXRalpha protein expression in human HepG2 cells at 50 to 100 microM by immunoblotting; type: functional
Summary of the method: (§1)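 Cells were preincubated 24 h in DMEM, then treated 24 h with 50 or 100 µM alongside a 1% DMSO vehicle. They were lysed in ice-cold Tris-HCl pH 7.4/EDTA/NaCl/0.5% Triton X-100 buffer with protease inhibitors. 30 µg protein was run on 10% SDS-PAGE and transferred to nitrocellulose. Blots were probed with target antibodies, with α-tubulin as reference, n = 3.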

[7] = system: HepG2; assay: Downregulation of FAS protein expression in human HepG2 cells at 50 to 100 microM by immunoblotting; type: functional; summary of the method: as §1
[8] = biological target: Oxysterols receptor LXR-beta (Homo sapiens) (UniProt P55055); assay: Agonist activity at LXRbeta (unknown origin) transfected in human CHO-K1 cells assessed as induction of transactivation by luciferase reporter gene transactivation assay relative to control
[9] = system: RAW264.7; assay: Induction of cholesterol efflux genes in mouse RAW264.7 cells assessed as increase in LXRbeta mRNA expression measured by qPCR; type: functional, cell-based
Summary of the method: (§2)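 Cells were preincubated 24 h in DMEM, then exposed 24 h to 50 or 100 µM (final) at 37 °C in 5% CO2. Vehicle was 1% DMSO, and each treatment was run at least in triplicate. Total RNA was extracted and transcripts were measured by qPCR relative to vehicle control, mean ± SE, n = 3.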

[10] = system: HepG2; assay: Reduction in lipid accumulation in human HepG2 cells at 100 microM by Oil Red O staining; type: functional, cell-based
[11] = system: RAW264.7; assay: Induction of cholesterol efflux in mouse RAW264.7 cells assessed as reduction in cellular cholesterol level at 100 microM relative to control; type: functional; parameters: scale not given: the % may be the effect or the level left
[12] = system: HepG2; assay: Downregulation of SCD-1 mRNA expression in human HepG2 cells at 50 to 100 microM by qPCR; type: functional; summary of the method: as §2
[13] = system: HepG2; assay: Downregulation of FAS mRNA expression in human HepG2 cells at 50 to 100 microM by qPCR; type: functional; summary of the method: as §2
[14] = biological target: Oxysterols receptor LXR-beta (Homo sapiens) (UniProt P55055); assay: Agonist activity at LXRbeta (unknown origin) transfected in human CHO-K1 cells assessed as induction of transactivation at 200 microM by luciferase reporter gene transactivation assay relative to control
[15] = system: RAW264.7; assay: Induction of cholesterol efflux genes in mouse RAW264.7 cells assessed as increase in LXRalpha protein expression measured at 100 microM by immunoblotting; type: functional, cell-based; summary of the method: as §1
[16] = system: RAW264.7; assay: Induction of LXR-responsive genes in mouse RAW264.7 cells assessed as increase in Abca1 mRNA expression measured at 50 to 100 microM by qPCR; type: functional, cell-based; summary of the method: as §2
[17] = system: RAW264.7; assay: Induction of cholesterol efflux genes in mouse RAW264.7 cells assessed as increase in LXRbeta mRNA expression measured at 50 microM by qPCR; type: functional; summary of the method: as §2
[18] = system: HepG2; assay: Reduction in lipid accumulation in human HepG2 cells at 50 microM by Oil Red O staining; type: functional, cell-based
[19] = system: RAW264.7; assay: Induction of cholesterol efflux genes in mouse RAW264.7 cells assessed as increase in LXRbeta mRNA expression measured at 100 microM by qPCR; type: functional; summary of the method: as §2
[20] = system: HepG2; assay: Downregulation of LXRalpha mRNA expression in human HepG2 cells at 50 to 100 microM by qPCR; type: functional; summary of the method: as §2
[21] = biological target: Oxysterols receptor LXR-beta (Homo sapiens) (UniProt P55055); assay: Agonist activity at LXRbeta (unknown origin) transfected in human CHO-K1 cells assessed as induction of transactivation at 50 microM by luciferase reporter gene transactivation assay relative to control
[22] = system: RAW264.7; assay: Induction of LXR-responsive genes in mouse RAW264.7 cells assessed as increase in ABCA1 protein expression measured at 100 microM by immunoblotting; type: functional, cell-based; summary of the method: as §1
[23] = biological target: T3, Oxysterols receptor LXR-alpha (Homo sapiens); assay: Agonist activity at LXRalpha (unknown origin) transfected in human CHO-K1 cells assessed as induction of transactivation at 50 to 200 microM by luciferase reporter gene transactivation assay relative to control; type: cell-based
Summary of the method: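 CHO-K1 cells in DMEM/F12 with 10% heat-inactivated FBS and 1% penicillin/streptomycin, co-transfected with pGL4.35 GAL4-UAS luciferase reporter, pSV-β-galactosidase and a human LXRα plasmid (pFN26A). After 24 h, cells were treated 24 h with 50, 100 or 200 µM. Firefly luciferase was normalized to β-galactosidase in the same lysate and expressed vs control, mean ± SE, n = 3.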

[24] = system: RAW264.7; assay: Induction of cholesterol efflux genes in mouse RAW264.7 cells assessed as increase in LXRbeta protein expression measured at 100 microM by immunoblotting; type: functional, cell-based; summary of the method: as §1
[25] = system: HepG2; assay: Downregulation of SREBP-1c protein expression in human HepG2 cells at 50 to 100 microM by immunoblotting; type: functional; summary of the method: as §1
[26] = system: RAW264.7; assay: Induction of LXR-responsive genes in mouse RAW264.7 cells assessed as increase in Abca1 mRNA expression measured at 50 to 100 microM by qPCR
[27] = system: RAW264.7; assay: Induction of cholesterol efflux in mouse RAW264.7 cells assessed as reduction in cellular cholesterol level at 100 microM in presence of higher cholesterol relative to control; type: functional; parameters: scale not given: the % may be the effect or the level left
[28] = biological target: Oxysterols receptor LXR-beta (Homo sapiens) (UniProt P55055); assay: Agonist activity at LXRbeta (unknown origin) transfected in human CHO-K1 cells assessed as induction of transactivation at 100 microM by luciferase reporter gene transactivation assay relative to control
[29] = system: RAW264.7; assay: Induction of cholesterol efflux genes in mouse RAW264.7 cells assessed as increase in LXRalpha mRNA expression measured at 50 to 100 microM by qPCR; type: functional; summary of the method: as §2
[30] = system: HepG2; assay: Downregulation of SREBP-1c mRNA expression in human HepG2 cells at 50 to 100 microM by qPCR; type: functional; summary of the method: as §2

- EC50 [2]: 10 nM
- Activity [3]: Dose-dependent effect
- Activity [4]: Dose-dependent effect
- EC50 [5]: 320 nM
SMILES: CCN(c1ccc(C(O)(C(F)(F)F)C(F)(F)F)cc1)S(=O)(=O)c1ccccc1
- Activity [1]: inactive

- Activity [8]: Dose-dependent effect
- fold change (FC) [14]: 2.3
- Activity [3]: inactive
- fold change (FC) [21]: 1.4
- Activity [4]: inactive
- Activity [23]: > 75%
- fold change (FC) [28]: 2
SMILES: CC12CCC(CC1)C(C)(C)O2 [EUCALYPTOL]
- inhibition (INH) [6]: 40%
- inhibition (INH) [7]: 50%
- Activity [9]: Dose-dependent effect
- Activity [10]: Active
- Activity [11]: 17%
- inhibition (INH) [12]: 30%
- inhibition (INH) [13]: 24%
- Activity [15]: Active
- Activity [16]: Active
- Activity [17]: 35%
- Activity [18]: Active
- Activity [19]: 50%
- inhibition (INH) [20]: 10%
- Activity [22]: Active
- Activity [24]: Active
- inhibition (INH) [25]: 25%
- Activity [26]: Active
- Activity [27]: 17%
- Activity [29]: 20%
- inhibition (INH) [30]: 25%
